# MrgX1 antagonist: antagonists of human MrgX1 receptor, primary screen, HEK293 cells, Fluo-4 calcium flux | AID 588676, 2011 | Mas-related G-protein coupled receptor member X1 (Homo sapiens), Q96LB2 | 1.3% of 310,000 active | BAM8-22 antagonism; active compounds read low | B-score at 10 µM;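 active means calcium-response B-score plate-corrected more than 3 library SD below zero, starting fluorescence within 5 deviations, no agonist response on first addition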;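 further: peak minus trough fluorescence over baseline after final BAM8-22 challenge near maximal dose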
# Target sequence (Q96LB2 whole entry, looked up): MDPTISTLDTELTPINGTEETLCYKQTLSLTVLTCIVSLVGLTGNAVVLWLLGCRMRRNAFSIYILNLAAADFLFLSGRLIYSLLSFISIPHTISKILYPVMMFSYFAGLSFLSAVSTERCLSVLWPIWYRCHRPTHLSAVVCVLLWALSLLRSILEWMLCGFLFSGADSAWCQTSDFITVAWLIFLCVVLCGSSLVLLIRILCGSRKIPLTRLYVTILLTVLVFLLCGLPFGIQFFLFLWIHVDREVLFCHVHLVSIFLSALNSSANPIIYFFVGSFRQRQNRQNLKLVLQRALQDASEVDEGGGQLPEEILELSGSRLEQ
# RGS4 act: RGS4 potentiators or activators, primary screen, cell-based, HEK293 M3R inducible RGS4, calcium flux; carbachol calcium flux Fluo4; active compounds read low; B-score at 10 µM; 0.92% of 310,000 active; AID 463111, 2010;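 active means B-score of the integrated calcium signal more than 4 SD below the library mean, with starting fluorescence not abnormally high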;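 further: negative B-score means reduced calcium response which marks RGS4 activation or potentiation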
#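 test system = M3R-expressing HEK293 line, RGS4 induced by doxycycline | probe or stimulus = carbachol at ECmax as muscarinic agonist stimulus | timing = dye loading 30 min 37 °C, buffer rest 30 min RT | signal = calcium dye Fluo4 fluorescence | evaluation = B score from integrated fluorescence ratio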
# MrgX1 PAM: positive allosteric modulators of MrgX1, primary screen, HEK293 cells, Fluo-4 calcium flux | FDSS; active compounds read high | B-score at 10 µM | 0.63% of 310,000 active;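 active means plate-corrected calcium response at least 3 library SD above typical, normal starting fluorescence, not activating the receptor alone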;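 further: compound read alongside a low EC10 to EC30 dose of BAM8-22 agonist; peak minus trough fluorescence over baseline measured at the second addition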
# MrgX1 ag: agonists of human MrgX1 receptor, primary screen, HEK293 cells, Fluo-4 calcium flux. Mas-related G-protein coupled receptor member X1 (Homo sapiens), Q96LB2. Fluo-4 calcium fluorescence, agonist mode; active compounds read high. B-score at 10 µM. 0.44% of 310,000 active. AID 588627, 2011;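 active means calcium response B-score plate-corrected fluorescence ratio at least 3 library SD, with starting fluorescence B-score inside 5 SD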
#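 System – MrgX1-expressing HEK293 cells · Incubation – cells plated overnight, dye loaded 0.5 h 37 °C, 0.5 h room temperature · Technique – kinetic Fluo-4 NW fluorescence of intracellular calcium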
# RGS4 block: RGS4 inhibitors, primary screen, cell-based, HEK293 M3R inducible RGS4, calcium flux; Fluo-4 calcium flux; active compounds read high; triggered by carbachol at its EC20; B-score at 10 µM; 0.45% of 310,000 active;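 active means B-score, a plate-corrected calcium signal, over three deviations above library mean, with baseline fluorescence within five deviations of library mean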;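 further: RGS4 expression induced by doxycycline in cells with stable M3 receptor; B-score is computed from the integrated fluorescence ratio over baseline after carbachol; higher B-score means a larger calcium signal and so more RGS4 inhibition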
# Target sequence (P49798 whole entry, looked up): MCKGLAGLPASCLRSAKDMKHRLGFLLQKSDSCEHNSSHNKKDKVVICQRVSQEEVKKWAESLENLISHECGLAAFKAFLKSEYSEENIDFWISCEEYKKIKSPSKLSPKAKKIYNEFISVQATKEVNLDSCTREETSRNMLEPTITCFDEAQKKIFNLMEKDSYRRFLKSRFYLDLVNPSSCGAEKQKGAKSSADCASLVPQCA
# * = called active by the depositor; i = inactive; / = no result given; ! = not active in a repeat. Hits are enriched below; roughly 3.5% of the tested compounds scored in any of these assays.
SMILES,MrgX1 antagonist,RGS4 act,MrgX1 PAM,MrgX1 ag,RGS4 block
COC(=O)C(C)(C)ONC(=O)Nc1ccc(Br)cc1,i,i,i,i,i
O=C(Cc1c[nH]c2ccccc12)N/N=C/c1ccccc1O,i,i,i,i,i
CCOC(=O)C1CCN(C(=O)C(=O)Nc2ccc3nc4n(c(=O)c3c2)CCCCC4)CC1,i,i,i,i,i
Cc1cc2ncn(C(=O)c3c(-c4c(Cl)cccc4Cl)noc3C)c2cc1C,i,-7.2*,i,i,i
CC(=O)OC[C@H]1O[C@H](C/C=N/OC[C@@H](O)[C@H]2O[C@@H]3OC(C)(C)O[C@@H]3[C@H]2O)C=C[C@@H]1OC(C)=O,i,i,i,i,i
COc1ccc(N(CC(=O)NC2CCCCC2)C(=O)c2ccc(C)s2)cc1OC,i,i,i,i,i
CCCCN(C(=O)C1CC(=O)N(Cc2ccc(C)cc2)C1)c1c(N)n(CC(C)C)c(=O)[nH]c1=O (stereo not drawn),-7.2*,i,i,i,i
CC1(C)CC(=O)C(C(C2=C(O)CC(C)(C)CC2=O)c2cccc(O)c2)C(=O)C1 (stereo not drawn),i,/,i,i,/
COc1ccc2c(=O)c3ccccc3oc2c1,i,i,i,i,i
CCN(CC(=O)Nc1cccc(OC)c1)CC(=O)Nc1ccc(C)cc1Cl,i,i,i,i,i
Cc1nc(N/N=C\c2ccc3c(c2)OCO3)sc1C,i,i,i,i,i
COc1cc(OC)cc(C(=O)NCCn2ccc3ccccc32)c1,i,i,i,i,i
O=C(NCCN1CCOCC1)c1ccc2c(c1)N(Cc1ccc(Cl)cc1)C(=O)CS2,i,-7.3*,i,i,i
COc1ccc(CCn2nc(C)c([N+](=O)[O-])c2C)cc1,-6.5*,i,i,i,i
CCc1ccc(N=C2NC(=O)/C(=C/c3cc(OC)c(O)c(OC)c3)S2)cc1,-7.6*,i,i,i,i
Cc1ccc2nc(Cl)c3nnnn3c2c1,i,i,8.7*,i,i
Cc1c(CCC(=O)N2CCC(C(=O)O)(c3ccccc3)CC2)c(=O)oc2cc3oc4c(c3cc12)CCCC4,-6.2*,i,i,i,i
O=C1/C(=C/c2cccs2)CCC/C1=C\c1cccs1,i,i,i,i,i
COc1ccc(N(C(=O)CNC(=O)c2ccco2)C(C(=O)NCC2CCCO2)c2ccccc2)cc1 (stereo not drawn),i,i,i,i,i
CCOC(=O)CNC1CC(=O)N(c2ccc(Br)cc2)C1=O (stereo not drawn),i,i,i,i,i
CC1=CN2C(=N)/C(=C/c3ccc(C)o3)C(=O)N=C2S1,i,i,15*,i,i
Cc1cccc(C(=O)O/N=C2/CC3CCC2(C)C3(C)C)c1 (stereo not drawn),i,i,8.2*,i,i
COc1ccccc1/C=C/C=C(\C#N)C(=O)NC(C)c1ccccc1 (stereo not drawn),i,i,i,i,i
O=C(CCN1C(=O)/C(=C\c2ccccc2)SC1=S)Nc1ccc(C(=O)O)cc1,i,i,14*,i,i
Cc1ccc(NNC(=O)c2ccno2)cc1C,i,-7.5*,i,i,i
SMILES,MrgX1 antagonist,RGS4 act,MrgX1 PAM,MrgX1 ag,RGS4 block
CC1(C)CC(=O)C(C(c2cc([N+](=O)[O-])ccc2Cl)C2C(=O)CC(C)(C)CC2=O)C(=O)C1,i,i,i,i,i
CCN(CCCC(=O)c1ccc(F)cc1)CCc1ccccc1,i,-7.1*,i,i,i
O=C(CCOc1ccccc1)Nc1ccccc1[N+](=O)[O-],-5.4*,i,i,i,i
O=[N+]([O-])c1ccc(OCC(O)CNC2CCCC2)cc1 (stereo not drawn),i,i,i,28*,i
O=C(Nc1nc(SCc2ccc(F)cc2)ns1)c1ccco1,i,i,i,i,8.2*
CC1CCN(C(=O)CSc2n[nH]c(-c3cccs3)n2)CC1,i,i,i,i,i
C=C1C(=O)O[C@H]2[C@H]1[C@@H](O)CC(=C)[C@@H]1CC(=O)[C@@H](C)[C@H]21,i,i,i,i,6.7*
Cc1ccc(C(C)C)cc1S(=O)(=O)NC1CC(C)(C)NC(C)(C)C1,i,i,i,i,i
Cc1nn2c(N3CCCC3)cc(C(C)C)nc2c1-c1ccccc1,i,-7.1*,i,i,i
O=C(NCc1cccnc1)c1ccc(COc2ccccc2Br)cc1,i,i,i,i,i
CCc1[nH]nc2c1C1(C(=O)N(Cc3ccccc3)c3ccccc31)C(C#N)=C(N)O2 (stereo not drawn),i,i,i,i,i
CC1=NN(c2ccc(Br)cc2)C(=O)/C1=C/c1ccc(-c2ccccc2C(=O)O)o1,i,i,9.3*,i,i
CC(=O)Nc1cccc(NC(=O)C2CC(=O)N(C3CCCCC3)C2)c1 (stereo not drawn),i,i,i,i,i
O=C(C[n+]1cc(-c2ccccc2)n2c1CCC2)N1c2ccccc2Sc2ccccc21,i,i,i,i,i
CCCc1nn2c(N)c(/C=C3\C=Nc4ccccc43)c(=O)nc2s1,i,i,16*!,i,i
CCN(c1ccc(OC)cc1)S(=O)(=O)c1cc(-c2cc(C)no2)ccc1C(C)C,i,i,i,i,i
CC(=O)Nc1cccc(NC(=O)COc2ccc3c(c2)OCO3)c1,i,i,i,i,i
COc1ccc(OC)c(NCc2nnc(-c3ccccc3)o2)c1,i,i,i,i,i
Cc1ccc(C(C)C)c(OCCN(C)C)c1,i,-7.1*,i,i,i
COCCn1c(-c2cc(OC)c(OC)c(OC)c2)nc2oc3ccccc3c(=O)c2c1=O,i,i,i,i,i
CC(C)COc1ccc(C(=O)Nc2ccc([N+](=O)[O-])cc2)cc1,i,i,i,i,i
O=C(Nc1ccc(Cl)c(Cl)c1)Nc1ccc(Br)cc1F,-5.2*,i,i,i,i
COCCCNCCOc1ccc(C)cc1[N+](=O)[O-],-4.9*,i,i,i,i

# Screening data: PubChem, Johns Hopkins Ion Channel Center
